Measurements from ChEMBL document CHEMBL1275432, “Daptomycin is effective in treatment of experimental endocarditis due to methicillin-resistant and glycopeptide-intermediate Staphylococcus aureus” (Antimicrob Agents Chemother, 2008).
≈ marks a conversion by molar mass, not a printed value. Calls of active or inactive are those of the source.

Tests used:
[1] = Cmin in New Zealand White rabbit infected with methicillin-resistant Staphylococcus aureus after 24 hrs; type: ADME, organism-based, Oryctolagus cuniculus; settings: in vivo, read-out: Cmin
Method in brief: (§1)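 Trough serum concentrations were taken in rabbits with catheter-induced aortic valve endocarditis. Infection was 1 ml i.v. via the marginal ear vein: 7 × 10^5 CFU/ml for MRSA or 8 × 10^5 CFU/ml for GISA. Human-simulating pump infusion started 18 h after infection and ran 48 h. Daptomycin was assayed by M. luteus bioassay, vancomycin by immunoturbidimetry.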

Staphylococcus aureus [2] = experiment: Antimicrobial activity against methicillin-resistant Staphylococcus aureus after 72 hrs by Etest; type: functional
[3] = Cmin in New Zealand White rabbit infected with glycopeptide-intermediate Staphylococcus aureus after 24 hrs; type: ADME, organism-based, Oryctolagus cuniculus; settings: in vivo, read-out: Cmin; method in brief: as §1
Staphylococcus aureus [4] = experiment: Bacteriostatic activity against methicillin-resistant Staphylococcus aureus 277 at 0.5 to 4 times MIC by time-kill experiment; type: functional, organism-based
Method in brief: (§2)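 Time-kill curves per CLSI, run in duplicate. Inoculum was 10^5 CFU/ml, with drug at 0.5–4× MIC. Viable counts were taken at 0, 4 and 24 h. Bactericidal was defined as a ≥3-log CFU reduction at 24 h versus the initial inoculum.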

[5] = Terminal half-life in New Zealand White rabbit at 1 g, iv administered every 12 hrs; type: ADME, organism-based, Oryctolagus cuniculus; settings: in vivo
Method in brief: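 The vancomycin line simulated 1 g i.v. q 12 h (30 mg/kg/day in 2 doses). The daptomycin line simulated 6 mg/kg q 24 h. Parameters came from an open 2-compartment model. Daptomycin was measured by disk-plate bioassay with Micrococcus luteus ATCC 9341 (sensitivity 0.5 µg/ml). Vancomycin was measured by latex-boosted immunoturbidimetry (LOD 0.8 µg/ml).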

[6] = Terminal half-life in human serum at 1 g, iv administered every 12 hrs; type: ADME, organism-based
Staphylococcus aureus [7] = experiment: Bacteriostatic activity against glycopeptide-intermediate Staphylococcus aureus ATCC 700788 at 0.5 to 4 times MIC by time-kill experiment; type: functional, organism-based; method in brief: as §2
[8] = Plasma protein binding in New Zealand White rabbit plasma at 1 g, iv administered every 12 hrs; type: ADME, organism-based, Oryctolagus cuniculus; settings: read-out: PPB (converted)
[9] = Terminal half-life in human serum at 6 mg/kg, iv administered every 24 hrs; type: ADME, organism-based; set-up: dose 6 mg/kg, route intravenous
[10] = Cmax in human serum at 6 mg/kg, iv administered every 24 hrs; type: ADME, organism-based; set-up: dose 6 mg/kg, route intravenous
Staphylococcus aureus [11] = experiment: Antimicrobial activity against glycopeptide-intermediate Staphylococcus aureus ATCC 700788 by microdilution method; type: functional
Method in brief: (§3)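 Broth microdilution MIC and MBC per CLSI in cation-adjusted Mueller-Hinton broth. For daptomycin, the broth was adjusted to 50 µg/ml calcium. S. aureus ATCC 29213 was the control strain.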

Staphylococcus aureus [12] = experiment: Bactericidal activity against methicillin-resistant Staphylococcus aureus 277 at 0.5 to 4 times MIC by time-kill experiment; type: functional, organism-based; method in brief: as §2
[13] = AUC in human serum at 6 mg/kg, iv administered every 24 hrs; type: ADME, organism-based; set-up: dose 6 mg/kg, route intravenous
Staphylococcus aureus [14] = experiment: Antimicrobial activity against methicillin-resistant Staphylococcus aureus 277 by microdilution method; type: functional; method in brief: as §3
[15] = Plasma protein binding in human serum at 6 mg/kg, iv administered every 24 hrs; type: ADME, organism-based; set-up: dose 6 mg/kg, route intravenous; settings: read-out: PPB (converted)
[16] = Plasma protein binding in New Zealand White rabbit plasma at 6 mg/kg, iv administered every 24 hrs; type: ADME, organism-based, Oryctolagus cuniculus; set-up: dose 6 mg/kg, route intravenous; settings: read-out: PPB (converted)
Staphylococcus aureus [17] = experiment: Bactericidal activity against glycopeptide-intermediate Staphylococcus aureus ATCC 700788 at 0.5 to 4 times MIC by time-kill experiment; type: functional, organism-based; method in brief: as §2
Staphylococcus aureus [18] = experiment: Antimicrobial activity against methicillin-resistant Staphylococcus aureus by Etest; type: functional

Molecule: CN[C@H](CC(C)C)C(=O)N[C@H]1C(=O)N[C@@H](CC(N)=O)C(=O)N[C@H]2C(=O)N[C@H]3C(=O)N[C@H](C(=O)N[C@H](C(=O)O)c4cc(O)cc(O)c4-c4cc3ccc4O)[C@H](O)c3ccc(c(Cl)c3)Oc3cc2cc(c3O[C@@H]2O[C@H](CO)[C@@H](O)[C@H](O)[C@H]2O[C@H]2C[C@](C)(N)[C@H](O)[C@H](C)O2)Oc2ccc(cc2Cl)[C@H]1O [VANCOMYCIN]
- concentration at 24 h [1]: 20000 ng/mL
- MIC (Staphylococcus aureus [2]): 8 µg/mL (≈ 5.52 µM)
- concentration at 24 h [3]: 20000 ng/mL
- Activity (Staphylococcus aureus [4]): Active
- half-life [5]: 1.3 h
- half-life [6]: 4.8 h
- Activity (Staphylococcus aureus [7]): Active
- fraction unbound at 12 h [8]: 0.35

Molecule: CCCCCCCCCC(=O)N[C@@H](Cc1c[nH]c2ccccc12)C(=O)N[C@H](CC(N)=O)C(=O)N[C@@H](CC(=O)O)C(=O)N[C@@H]1C(=O)NCC(=O)N[C@@H](CCCN)C(=O)N[C@@H](CC(=O)O)C(=O)N[C@H](C)C(=O)N[C@@H](CC(=O)O)C(=O)NCC(=O)N[C@H](CO)C(=O)N[C@@H]([C@H](C)CC(=O)O)C(=O)N[C@@H](CC(=O)c2ccccc2N)C(=O)O[C@@H]1C
- half-life [9]: 9.5 h
- Cmax [10]: 86000 ng/mL
- MBC (Staphylococcus aureus [11]): 1 µg/mL (≈ 0.617 µM)
- MIC (Staphylococcus aureus [11]): 0.5 µg/mL (≈ 0.309 µM)
- Activity (Staphylococcus aureus [12]): Active
- AUC at 24 h [13]: 974 µg·h/mL
- MIC (Staphylococcus aureus [2]): 0.5 µg/mL (≈ 0.309 µM)
- MIC (Staphylococcus aureus [14]): 0.12 µg/mL (≈ 0.074 µM)
- fraction unbound at 24 h [15]: 0.08
- fraction unbound at 24 h [16]: 0.1
- Activity (Staphylococcus aureus [17]): Active
- MIC (Staphylococcus aureus [18]): 0.12 µg/mL (≈ 0.074 µM)

Molecule: GENTAMICIN
- MBC (Staphylococcus aureus [11]): 128 µg/mL
- MIC (Staphylococcus aureus [11]): 0.25 µg/mL
